From ChEMBL document CHEMBL1140921, “Discovery of novel Myc-Max heterodimer disruptors with a three-dimensional pharmacophore model” (J Med Chem, 2009)
The source made the active and inactive calls. The calls are words filed in the database; no cut-off is given here.

Columns and labels:
[1] = Inhibition of 6-His tagged recombinant c-Myc353-437 gene binding to Max(S) protein assessed as disruption of heterodimer formation by circular dichroism assay
Outline: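 Circular dichroism on equimolar c-Myc and Max (1.5 µM each), with helical content read as ellipticity at 222 nm. Compounds were screened at 200 µM (average of three independent trials), then titrated over a concentration range. The fitted Kcomp was multiplied by the independently determined c-Myc–Max dissociation constant to estimate affinity for c-Myc monomer. Triplicate.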

[2] = Cytotoxicity against rat c-Myc knockout KO-HMG cells overexpressing HMGA1b by MTS assay; format: cell-based
HL-60 = assay: Cytotoxicity against human HL60 cells by MTS assay; format: functional, cell-based
Outline: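 HL60 cell growth dose-response profiles; IC50 calculated from the profile on day 5 after compound addition.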

SMILES | IC50 [1] | IC50 (HL-60) | other results
CCCCOC(=O)CCN1C(=O)/C(=C/c2ccc(CC)cc2)SC1=S | 10 µM |  | 
CCc1ccc(OCC(=O)Nc2ccc(C)cc2Br)cc1 |  | 23 µM | IC50 [2]: > 55 µM
CN(C)c1ccc(/C=C2\SC(=S)NC2=O)cc1 |  |  | Activity [1]: inactive
CCc1ccc(/C=C2\SC(=S)NC2=O)cc1 | 49 µM | 35 µM | 
O=C1NC(=S)S/C1=C\c1ccc(O)c(O)c1 | 23 µM |  | 
Cc1ccc(C)c(OCN2Cc3ccccc3C2C=O)c1 (stereo not drawn) |  | 15 µM | IC50 [2]: > 35 µM
O=C1NC(=S)S/C1=C\c1ccc(Cl)cc1 | 41 µM |  | 
O=C1NC(=S)S/C1=C\c1ccc(O)cc1 |  |  | Activity [1]: inactive
CC(C)c1ccc(/C=C2\SC(=S)NC2=O)cc1 | 38 µM |  | 
CCCN1C(=O)/C(=C/c2ccc(CC)cc2)SC1=S | 4.6 µM |  | 
